# Assay results: ChEMBL document CHEMBL1926565, “Synthesis, antiproliferative activities and telomerase inhibition evaluation of novel asymmetrical 1,2-disubstituted amidoanthraquinone derivatives” (Eur J Med Chem, 2012)
# pIC50: −log10 of the molar value. Calls of active or inactive are those of the source. The rule behind the calls is not given here.
# How the values were obtained:
# [1] = tested on: PC-3; experiment: Cytotoxicity against human PC3 cells after 48 hrs by SRB assay; assay type: functional, cell-based; conditions: PC-3, 48 h
# Outline: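 PC-3 cells grown in RPMI1640 with 10% FBS at 37 °C, 5% CO₂. Seeded in medium with 5% FBS; after 24 h, one plate fixed with 10% TCA as T₀. Compound or 0.1% DMSO vehicle added for 48 h, then TCA fixation and 0.4% SRB in 1% acetic acid. Dye solubilized in 10 mM Trizma base, absorbance read at 515 nm. IC50 is the concentration giving 50% reduction of the protein gain in controls.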
# [2] = biological target: Telomerase reverse transcriptase (Homo sapiens) (UniProt O14746); experiment: Inhibition of telomerase activity in human H1299 cell free extract at 10 uM by modified TRAP assay
# Chain of Telomerase reverse transcriptase (Homo sapiens) (O14746 whole entry): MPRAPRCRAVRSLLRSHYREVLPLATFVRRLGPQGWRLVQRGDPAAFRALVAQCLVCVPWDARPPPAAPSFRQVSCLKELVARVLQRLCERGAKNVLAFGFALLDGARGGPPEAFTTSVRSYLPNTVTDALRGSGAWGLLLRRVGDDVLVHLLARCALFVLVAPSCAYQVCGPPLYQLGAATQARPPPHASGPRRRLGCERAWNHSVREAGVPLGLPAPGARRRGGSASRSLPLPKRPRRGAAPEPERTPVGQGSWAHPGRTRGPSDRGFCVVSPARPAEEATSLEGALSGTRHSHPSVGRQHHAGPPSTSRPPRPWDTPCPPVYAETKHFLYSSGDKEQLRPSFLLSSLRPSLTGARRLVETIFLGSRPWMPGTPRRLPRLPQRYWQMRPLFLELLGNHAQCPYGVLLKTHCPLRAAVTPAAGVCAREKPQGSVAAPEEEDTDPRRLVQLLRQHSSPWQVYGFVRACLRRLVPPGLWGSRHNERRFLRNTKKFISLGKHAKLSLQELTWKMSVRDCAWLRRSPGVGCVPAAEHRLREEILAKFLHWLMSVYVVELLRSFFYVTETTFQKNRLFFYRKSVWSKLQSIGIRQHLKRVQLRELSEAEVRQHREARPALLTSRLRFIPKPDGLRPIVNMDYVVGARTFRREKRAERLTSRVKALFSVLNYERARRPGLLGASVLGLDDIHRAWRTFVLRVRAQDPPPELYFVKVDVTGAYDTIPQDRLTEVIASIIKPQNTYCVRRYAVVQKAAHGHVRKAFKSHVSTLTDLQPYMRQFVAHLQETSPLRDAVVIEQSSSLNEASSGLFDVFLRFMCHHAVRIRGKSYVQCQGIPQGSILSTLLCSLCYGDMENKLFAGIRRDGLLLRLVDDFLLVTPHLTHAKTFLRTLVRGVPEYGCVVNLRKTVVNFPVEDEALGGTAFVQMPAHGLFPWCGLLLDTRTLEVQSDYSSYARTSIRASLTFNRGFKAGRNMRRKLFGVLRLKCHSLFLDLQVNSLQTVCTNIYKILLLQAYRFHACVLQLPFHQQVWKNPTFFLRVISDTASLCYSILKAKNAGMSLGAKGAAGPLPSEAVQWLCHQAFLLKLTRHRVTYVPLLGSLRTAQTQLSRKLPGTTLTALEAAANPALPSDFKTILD
# Outline: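 TRAP assay using total cell lysate from H1299 lung cancer cells as the telomerase source, with protein measured against BSA standards. Compounds tested at 10 µM. Controls were lysate without inhibitor (positive) and RNase A-treated extract without inhibitor (negative).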
# [3] = Growth of human H1299 cells at 100 uM 48 hrs by MTT assay; conditions: NCI-H1299, 48 h
# [4] = Growth of human H1299 cells at 1 uM after 48 hrs by MTT assay; conditions: NCI-H1299, 48 h
# [5] = Growth of human H1299 cells at 10 uM after 48 hrs by MTT assay; conditions: NCI-H1299, 48 h
# [6] = biological target: Telomerase reverse transcriptase (Homo sapiens) (UniProt O14746); experiment: Residual activity of human TERT in H1299 cells at 1 uM after 24 hrs by SEAP reporter gene assay
# [7] = biological target: Telomerase reverse transcriptase (Homo sapiens) (UniProt O14746); experiment: Residual activity of human TERT in H1299 cells at 10 uM after 24 hrs by SEAP reporter gene assay
# [8] = biological target: Telomerase reverse transcriptase (Homo sapiens) (UniProt O14746); experiment: Residual activity of human TERT in H1299 cells at 100 uM after 24 hrs by SEAP reporter gene assay
Structure (SMILES),pIC50 [1],inhibition [2],"growth, % of control at 100 µM [3] [%]","growth, % of control at 1 µM [4] [%]","growth, % of control at 10 µM [5] [%]",residual activity [6] [%],residual activity [7] [%],residual activity [8] [%]
Cc1ccc(C(=O)Nc2c(NC(=O)CN3CCN(c4ccccn4)CC3)ccc3c2C(=O)c2ccccc2C3=O)cc1,< 4.70,inactive,6,105,100,97,64,9
O=C(CCl)Nc1ccc2c(c1NC(=O)CCl)C(=O)c1ccccc1C2=O,5.92,inactive,0,8,0,15,13,13
O=C(CCl)Nc1ccc2c(c1NC(=O)c1cccc(F)c1)C(=O)c1ccccc1C2=O,5.46,inactive,1,18,8,26,1,0
O=C(CCl)Nc1ccc2c(c1NC(=O)c1ccc(F)cc1)C(=O)c1ccccc1C2=O,5.50,inactive,0,10,4,11,2,0
O=C(CCl)Nc1ccc2c(c1NC(=O)c1cccc(C(F)(F)F)c1)C(=O)c1ccccc1C2=O,5.25,inactive,3,94,5,99,4,0
O=C(CCl)Nc1ccc2c(c1NC(=O)CSc1ccccc1)C(=O)c1ccccc1C2=O,5.27,inactive,0,88,5,80,3,0
